The structures appear in SMILES notation. Active and inactive are the calls of the source. No cut-off for these calls is given here.

This note sets out measurements from ChEMBL document CHEMBL1828575, “Design, synthesis and antiproliferative activities of biarylolefins based on polyhydroxylated and carbohydrate scaffolds” (Eur J Med Chem, 2011).

The species named for one test is Ovis aries. Nature of the test: Inhibition of sheep brain tubulin polymerization at 10 uM. Put shortly: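 Microtubule protein from sheep brain, purified by two assembly/disassembly cycles (37 °C/0 °C), in 100 mM MES pH 6.6, 1 mM EGTA, 0.5 mM MgCl₂. Compounds in DMSO were tested at a single concentration, with incubation at 37 °C for 10 min and then 0 °C for 5 min before measuring assembly rate, following a modified Guénard protocol.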

For test [1], the system named is PC-3. The test can be described thus: Cytotoxicity against human PC3 cells at 10^-6 M after 72 hrs by MTS assay. Particulars: PC-3, 72 h, read-out: GI. It counts as functional. Put shortly:
(§1)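 Preliminary screen at 10^-5 and 10^-6 M. Cells were grown in RPMI with 10% fetal calf serum plus penicillin, streptomycin and fungizone under 5% CO₂, plated in 96-well plates, and dosed 24 h later from DMSO stocks (1% DMSO final, same in controls). After 72 h, MTS was added for 3 h at 37 °C and absorbance read at 490 nm. Inhibition was calculated as (1 − OD treated/OD control) × 100, in triplicate.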
Background: Formazan colour is commonly taken as a measure of viable cells.

The subject of test [2] is SF-268. The test can be described thus: Cytotoxicity against human SF268 cells at 10^-6 M after 72 hrs by MTS assay. The test is classed as functional. As to conditions: SF-268, 72 h, read-out: GI. A digest of the protocol: as §1
Test [3] relates to SK-OV-3. Nature of the test: Cytotoxicity against human SKOV3 cells at 10^-6 M after 72 hrs by MTS assay. The test is classed as functional. Particulars: SK-OV-3, 72 h, read-out: GI. A digest of the protocol: as §1
For test [4], the system named is OVCAR-8. The test can be described thus: Cytotoxicity against human OVCAR8 cells at 10^-6 M after 72 hrs by MTS assay. Particulars: OVCAR-8, 72 h, read-out: GI. The test is classed as functional. Put shortly: as §1
The subject of test [5] is MIA PaCa-2. Nature of the test: Cytotoxicity against human MIAPaCa2 cells at 10^-6 M after 72 hrs by MTS assay. It counts as functional. As to conditions: MIA PaCa-2, 72 h, read-out: GI.
Test [6] deals with HL-60. The test can be described thus: Cytotoxicity against human HL60 cells at 10^-6 M after 72 hrs by MTS assay. The test is classed as functional. As to conditions: HL-60, 72 h, read-out: GI. A digest of the protocol:
(§2)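 Cells grown in RPMI with 10% fetal calf serum, penicillin, streptomycin and fungizone under 5% CO₂. Plated in 96-well plates and dosed 24 h later with compound in DMSO (1% final DMSO; controls got DMSO alone). After 72 h, MTS was added for 3 h at 37 °C and A490 read. Inhibition = (1 − OD treated/OD control) × 100, in triplicate.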

A short description of test [7]: Cytotoxicity against human HL60R cells at 10^-6 M after 72 hrs by MTS assay. It counts as functional. As to conditions: read-out: GI. Put shortly: as §2
The subject of test [8] is K562. The test can be described thus: Cytotoxicity against human K562 cells at 10^-6 M after 72 hrs by MTS assay. As to conditions: K562, 72 h, read-out: GI. The test is classed as functional. A digest of the protocol: as §2
Test [9] has as its system HCT-116. The test can be described thus: Cytotoxicity against human HCT116 cells at 10^-5 M after 72 hrs by MTS assay. The test is classed as functional. As to conditions: HCT-116, 72 h, read-out: GI. Put shortly: as §2
The subject of test [10] is HT-29. Nature of the test: Cytotoxicity against human HT-29 cells at 10^-5 M after 72 hrs by MTS assay. It counts as functional. Particulars: HT-29, 72 h, read-out: GI. Put shortly: as §2
For test [11], the system named is HCT-15. Nature of the test: Cytotoxicity against human HCT15 cells at 10^-5 M after 72 hrs by MTS assay. The test is classed as functional. As to conditions: HCT-15, 72 h, read-out: GI. A digest of the protocol: as §2
Test [12] concerns MCF7. The test can be described thus: Cytotoxicity against human MCF7 cells at 10^-5 M after 72 hrs by MTS assay. The test is classed as functional. As to conditions: MCF7, 72 h, read-out: GI.
A short description of test [13]: Cytotoxicity against human MDA231 cells at 10^-5 M after 72 hrs by MTS assay. The test is classed as functional. Particulars: MDA-MB-231, 72 h, read-out: GI. Put shortly: as §1
Test [14] deals with A549. Nature of the test: Cytotoxicity against human A549 cells at 10^-5 M after 72 hrs by MTS assay. It counts as functional. As to conditions: A549, 72 h, read-out: GI. A digest of the protocol:
as §2

Test [15] concerns PC-3. Nature of the test: Cytotoxicity against human PC3 cells at 10^-5 M after 72 hrs by MTS assay. The test is classed as functional. As to conditions: PC-3, 72 h, read-out: GI. Put shortly: as §1
Test [16] relates to SF-268. The test can be described thus: Cytotoxicity against human SF268 cells at 10^-5 M after 72 hrs by MTS assay. It counts as functional. As to conditions: SF-268, 72 h, read-out: GI. A digest of the protocol:
as §1

Test [17] concerns SK-OV-3. Nature of the test: Cytotoxicity against human SKOV3 cells at 10^-5 M after 72 hrs by MTS assay. The test is classed as functional. As to conditions: SK-OV-3, 72 h, read-out: GI. Put shortly:
as §1

Test [18] deals with OVCAR-8. The test can be described thus: Cytotoxicity against human OVCAR8 cells at 10^-5 M after 72 hrs by MTS assay. It counts as functional. As to conditions: OVCAR-8, 72 h, read-out: GI. A digest of the protocol:
as §1

Test [19] deals with MIA PaCa-2. The test can be described thus: Cytotoxicity against human MIAPaCa2 cells at 10^-5 M after 72 hrs by MTS assay. The test is classed as functional. Particulars: MIA PaCa-2, 72 h, read-out: GI.
For test [20], the system named is HL-60. Nature of the test: Cytotoxicity against human HL60 cells at 10^-5 M after 72 hrs by MTS assay. The test is classed as functional. As to conditions: HL-60, 72 h, read-out: GI. A digest of the protocol: as §2
The nature of test [21]: Cytotoxicity against human HL60R cells at 10^-5 M after 72 hrs by MTS assay. The test is classed as functional, HL-60. As to conditions: read-out: GI. A digest of the protocol: as §2
Test [22] deals with K562. The test can be described thus: Cytotoxicity against human K562 cells at 10^-5 M after 72 hrs by MTS assay. The test is classed as functional. Particulars: K562, 72 h, read-out: GI. Put shortly: as §2
In test [23] the test system is HCT-116. Nature of the test: Cytotoxicity against human HCT116 cells at 10^-6 M after 72 hrs by MTS assay. The test is classed as functional. As to conditions: HCT-116, 72 h, read-out: GI. Put shortly:
as §2

For test [24], the system named is HT-29. The test can be described thus: Cytotoxicity against human HT-29 cells at 10^-6 M after 72 hrs by MTS assay. The test is classed as functional. As to conditions: HT-29, 72 h, read-out: GI. A digest of the protocol: as §2
The subject of test [25] is HCT-15. Nature of the test: Cytotoxicity against human HCT15 cells at 10^-6 M after 72 hrs by MTS assay. The test is classed as functional. As to conditions: HCT-15, 72 h, read-out: GI. A digest of the protocol: as §2
The test system of test [26] is MCF7. Nature of the test: Cytotoxicity against human MCF7 cells at 10^-6 M after 72 hrs by MTS assay. The test is classed as functional. Particulars: MCF7, 72 h, read-out: GI.
Test [27] can be described thus: Cytotoxicity against human MDA231 cells at 10^-6 M after 72 hrs by MTS assay. Particulars: MDA-MB-231, 72 h, read-out: GI. It counts as functional. Put shortly: as §1
For test [28], the system named is A549. The test can be described thus: Cytotoxicity against human A549 cells at 10^-6 M after 72 hrs by MTS assay. It counts as functional. Particulars: A549, 72 h, read-out: GI. Put shortly: as §2
Test [29] in a line: Cytotoxicity against human NCI60 cells assessed as cellular growth at 10 uM after 48 hrs by SRB assay relative to untreated control. The test is classed as functional. Put shortly:
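NCI-60 panel lines grown in RPMI 1640 with 5% FBS and 2 mM L-glutamine. Plated at 5000–40,000 cells/well and preincubated 24 h at 37 °C, 5% CO₂, with time-zero plates fixed in TCA. Compounds, dissolved in DMSO and diluted in medium, were applied for 48 h. Cells were TCA-fixed (10% final for adherent, 16% for suspension) and stained with 0.4% SRB in 1% acetic acid. Dye was solubilised in 10 mM Tris base and read at 515 nm; growth was expressed as a percentage of untreated control.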

Regarding `COc1cc(C(=C(CO)CO)c2ccc3c(c2)OCO3)cc(OC)c1OC`, in the test listed under Ovis aries, the “tubulin polymerization inhibition call (active/not active)” value is “inactive”.

Turning to `COc1cc(C(=C(COC(C)=O)COC(C)=O)c2ccc3ccccc3c2)cc(OC)c1OC`, the inhibition of growth at 1 µM in the test on PC-3 [1] amounted to 18%; in the test on SF-268 [2], 17%; with SK-OV-3 [3] it was 12%; in the test on OVCAR-8 [4] it was 0%; in the test on MIA PaCa-2 [5] it was 4%; with HL-60 [6] it was 11%. Besides, the inhibition of growth at 1 µM came out at 19% in test [7]; 12% in the test with K562 [8]; 0% in the test with HCT-116 [23]; 0% with HT-29 [24]; 8% in the test on HCT-15 [25]; 10% in the test on MCF7 [26]. In addition, the inhibition of growth at 1 µM was 0% in test [27] and 3% in the test on A549 [28]. Moreover, the inhibition of growth at 10 µM in the test with HCT-116 [9] worked out at 20%; with HT-29 [10], 22%; in the test with HCT-15 [11], 65%; with MCF7 [12] it was 17%; in [13] it was 74%; in the test on A549 [14], 45%. The inhibition of growth at 10 µM with PC-3 [15] is 62%; with SF-268 [16], 81%; in the test on SK-OV-3 [17], 46%; in the test with OVCAR-8 [18], 6%; in the test on MIA PaCa-2 [19], 15%; with HL-60 [20] it was 82%. Moreover, the inhibition of growth at 10 µM in [21] was 41%; in the test on K562 [22], 83%. For the same compound, the “tubulin polymerization inhibition call (active/not active)” value in the test filed under Ovis aries was “inactive”.

For `COc1cc([C@@H]2c3cc4c(cc3C[C@H]3COC(=O)[C@@H]32)OCO4)cc(OC)c1OC`, the “tubulin polymerization inhibition call (active/not active)” value in the test filed under Ovis aries is “Active”.

As to `COc1cc(/C(=C2/O[C@@H]([C@H](O)CO)[C@H]3OC(C)(C)O[C@@H]23)c2cccc([N+](=O)[O-])c2)cc(OC)c1OC`, the inhibition of growth at 1 µM in the test with PC-3 [1] was determined as 1%; with SF-268 [2] it was 17%; with SK-OV-3 [3] it was 10%; with OVCAR-8 [4], 0%; in the test with MIA PaCa-2 [5], 0%; in the test on HL-60 [6], 11%. The inhibition of growth at 1 µM turned out to be 6% in test [7]; 0% in the test on K562 [8]; 0% in the test on HCT-116 [23]; 4% in the test with HT-29 [24]; 10% with HCT-15 [25]; 4% with MCF7 [26]. In addition, the inhibition of growth at 1 µM in test [27] was 0%; in the test on A549 [28], 8%. Also, the inhibition of growth at 10 µM in the test on HCT-116 [9] stood at 0%; in the test with HT-29 [10], 4%; in the test on HCT-15 [11], 6%; with MCF7 [12] it was 14%; in test [13] it was 0%; in the test on A549 [14], 14%. Further, the inhibition of growth at 10 µM with PC-3 [15] is 23%; with SF-268 [16] it was 26%; with SK-OV-3 [17] it was 16%; in the test on OVCAR-8 [18], 0%; with MIA PaCa-2 [19] it was 0%; in the test with HL-60 [20], 10%. In addition, the inhibition of growth at 10 µM in [21] turned out to be 11%; with K562 [22], 18%.

For `COc1cc(C(=C2O[C@@H]([C@H](O)CO)[C@H]3OC(C)(C)O[C@@H]23)c2cc(OC)c(OC)c(OC)c2)cc(OC)c1OC`, the Activity in test [29] is on record as 103%.

With `COc1cc(/C(=C2\O[C@@H]([C@H]3COC(C)(C)O3)[C@H]3OC(C)(C)O[C@@H]23)c2cccc(N)c2)cc(OC)c1OC`, in test [29], the Activity was 102%.

`COc1cc(/C(=C2\O[C@@H]([C@H](O)CO)[C@H]3OC(C)(C)O[C@@H]23)c2cccc(N)c2)cc(OC)c1OC`: the Activity in test [29] is given as 103%. Besides, in the test listed under Ovis aries, the “tubulin polymerization inhibition call (active/not active)” value was “inactive”.
